Drawing on ChEMBL document CHEMBL3259614, “Design, synthesis, and structure-activity relationship studies of novel fused heterocycles-linked triazoles with good activity and water solubility” (J Med Chem, 2014), this text covers MIC for eight compounds.

SMILES strings stand for the structures. Converted amounts (≈) assume the structure as drawn. Some results are limits rather than exact numbers.

The term MIC denotes the lowest concentration found to suppress growth. A high value points to weaker potency.

In the first assay the test system is Candida albicans. The assay is described as follows: Antimicrobial activity against Candida albicans SC5314 after 24 hrs by serial dilution method. The format is functional. To be noted: SC5314, 24 h. In outline:
(§1)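 Broth serial dilution MIC in 96-well plates following NCCLS/CLSI methods. Compounds were dissolved in DMSO and serially diluted in growth medium, with incubation at 35 °C. […] C. parapsilosis 22019 served as the quality-control strain in each assay.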
Take `C[C@@H](N1CCn2nnc(-c3cncnc3)c2C1)[C@](O)(Cn1cncn1)c1ccc(F)cc1F`: it took 1 µg/mL (≈ 2.21 µM) to inhibit growth (MIC).
Same read-out and setting: to `C[C@@H](N1CCn2nnc(-c3ccc(C#N)nc3)c2C1)[C@](O)(Cn1cncn1)c1ccc(F)cc1F` belongs 2 µg/mL (≈ 4.19 µM); to `C[C@@H](N1CCn2cc(C(F)(F)F)nc2C1)[C@](O)(Cn1cncn1)c1ccc(F)cc1F`, 0.25 µg/mL (≈ 0.565 µM); to `CCOC(=O)c1cn2c(n1)CN([C@H](C)[C@](O)(Cn1cncn1)c1ccc(F)cc1F)CC2`, 0.5 µg/mL (≈ 1.12 µM).
Compound `C[C@@H](N1CCn2cc(C(C)(C)C)nc2C1)[C@](O)(Cn1cncn1)c1ccc(F)cc1F` yielded an MIC of 0.25 µg/mL (≈ 0.581 µM).
Same read-out and setting: to `COc1ccc(-c2cn3c(n2)CN([C@H](C)[C@](O)(Cn2cncn2)c2ccc(F)cc2F)CC3)cc1` belongs 0.0625 µg/mL (≈ 0.13 µM); to `C[C@@H](N1CCn2cc(-c3ccc(F)cc3)nc2C1)[C@](O)(Cn1cncn1)c1ccc(F)cc1F`, 0.125 µg/mL (≈ 0.267 µM).
Same read-out and setting: the result for `C[C@@H](N1CCn2cc(-c3ccc(C(F)(F)F)cc3)nc2C1)[C@](O)(Cn1cncn1)c1ccc(F)cc1F` reads 0.125 µg/mL (≈ 0.241 µM).

The test system of the next assay is Candida albicans. The experiment in a line: Antimicrobial activity against Candida albicans Y0109 after 24 hrs by serial dilution method. Format: functional. The settings on record: Y0109, 24 h. In outline: as §1
In turn, `C[C@@H](N1CCn2nnc(-c3cncnc3)c2C1)[C@](O)(Cn1cncn1)c1ccc(F)cc1F` gave an MIC of 2 µg/mL (≈ 4.41 µM).
Still for that read-out and setting: to `C[C@@H](N1CCn2nnc(-c3ccc(C#N)nc3)c2C1)[C@](O)(Cn1cncn1)c1ccc(F)cc1F` belongs 4 µg/mL (≈ 8.38 µM); to `C[C@@H](N1CCn2cc(C(F)(F)F)nc2C1)[C@](O)(Cn1cncn1)c1ccc(F)cc1F`, 0.25 µg/mL (≈ 0.565 µM); to `CCOC(=O)c1cn2c(n1)CN([C@H](C)[C@](O)(Cn1cncn1)c1ccc(F)cc1F)CC2`, 0.5 µg/mL (≈ 1.12 µM).
Still for that read-out and setting: to `C[C@@H](N1CCn2cc(C(C)(C)C)nc2C1)[C@](O)(Cn1cncn1)c1ccc(F)cc1F` belongs 0.125 µg/mL (≈ 0.29 µM); to `COc1ccc(-c2cn3c(n2)CN([C@H](C)[C@](O)(Cn2cncn2)c2ccc(F)cc2F)CC3)cc1`, 0.0625 µg/mL (≈ 0.13 µM); to `C[C@@H](N1CCn2cc(-c3ccc(F)cc3)nc2C1)[C@](O)(Cn1cncn1)c1ccc(F)cc1F`, 0.125 µg/mL (≈ 0.267 µM).
The compound `C[C@@H](N1CCn2cc(-c3ccc(C(F)(F)F)cc3)nc2C1)[C@](O)(Cn1cncn1)c1ccc(F)cc1F` gave an MIC of 0.25 µg/mL (≈ 0.482 µM).

The test system of another assay is Candida parapsilosis. The assay is described as follows: Antimicrobial activity against Candida parapsilosis 22019 after 24 hrs by serial dilution method. Format: functional. To be noted: Lodderomyces parapsilosis, 22019, 24 h. The essentials: as §1
`C[C@@H](N1CCn2nnc(-c3cncnc3)c2C1)[C@](O)(Cn1cncn1)c1ccc(F)cc1F` came in with a minimum inhibitory concentration (MIC) of 8 µg/mL (≈ 17.6 µM).
The same measure, in the same setting: to `C[C@@H](N1CCn2nnc(-c3ccc(C#N)nc3)c2C1)[C@](O)(Cn1cncn1)c1ccc(F)cc1F` belongs 4 µg/mL (≈ 8.38 µM); to `C[C@@H](N1CCn2cc(C(F)(F)F)nc2C1)[C@](O)(Cn1cncn1)c1ccc(F)cc1F`, 0.25 µg/mL (≈ 0.565 µM).
Same read-out and setting: to `CCOC(=O)c1cn2c(n1)CN([C@H](C)[C@](O)(Cn1cncn1)c1ccc(F)cc1F)CC2` belongs 0.5 µg/mL (≈ 1.12 µM); to `C[C@@H](N1CCn2cc(C(C)(C)C)nc2C1)[C@](O)(Cn1cncn1)c1ccc(F)cc1F`, 0.25 µg/mL (≈ 0.581 µM); to `COc1ccc(-c2cn3c(n2)CN([C@H](C)[C@](O)(Cn2cncn2)c2ccc(F)cc2F)CC3)cc1`, 0.125 µg/mL (≈ 0.26 µM).
`C[C@@H](N1CCn2cc(-c3ccc(F)cc3)nc2C1)[C@](O)(Cn1cncn1)c1ccc(F)cc1F` displayed an MIC of 0.125 µg/mL (≈ 0.267 µM).
Same read-out and setting: the result for `C[C@@H](N1CCn2cc(-c3ccc(C(F)(F)F)cc3)nc2C1)[C@](O)(Cn1cncn1)c1ccc(F)cc1F` reads 0.25 µg/mL (≈ 0.482 µM).

The next assay relates to Cryptococcus neoformans. The assay is described as follows: Antimicrobial activity against Cryptococcus neoformans 32609 after 72 hrs by serial dilution method. Format: functional. To be noted: Cryptococcus neoformans, 32609, 72 h. The essentials: as §1
In turn, `C[C@@H](N1CCn2nnc(-c3cncnc3)c2C1)[C@](O)(Cn1cncn1)c1ccc(F)cc1F` yielded an MIC of 8 µg/mL (≈ 17.6 µM).
On to `C[C@@H](N1CCn2nnc(-c3ccc(C#N)nc3)c2C1)[C@](O)(Cn1cncn1)c1ccc(F)cc1F`, for which the MIC came to 16 µg/mL (≈ 33.5 µM). This MIC lies about 2-fold higher than the previous one.
On the same count and under the same terms, to `C[C@@H](N1CCn2cc(C(F)(F)F)nc2C1)[C@](O)(Cn1cncn1)c1ccc(F)cc1F` belongs 1 µg/mL (≈ 2.26 µM).
On the same count and under the same terms, to `CCOC(=O)c1cn2c(n1)CN([C@H](C)[C@](O)(Cn1cncn1)c1ccc(F)cc1F)CC2` belongs 2 µg/mL (≈ 4.48 µM); to `C[C@@H](N1CCn2cc(C(C)(C)C)nc2C1)[C@](O)(Cn1cncn1)c1ccc(F)cc1F`, 0.25 µg/mL (≈ 0.581 µM).
Still for that read-out and setting: the result for `COc1ccc(-c2cn3c(n2)CN([C@H](C)[C@](O)(Cn2cncn2)c2ccc(F)cc2F)CC3)cc1` reads 0.125 µg/mL (≈ 0.26 µM).
Consider `C[C@@H](N1CCn2cc(-c3ccc(F)cc3)nc2C1)[C@](O)(Cn1cncn1)c1ccc(F)cc1F`, for which the MIC came out at 0.125 µg/mL (≈ 0.267 µM).
The same measure, in the same setting: the result for `C[C@@H](N1CCn2cc(-c3ccc(C(F)(F)F)cc3)nc2C1)[C@](O)(Cn1cncn1)c1ccc(F)cc1F` reads 0.125 µg/mL (≈ 0.241 µM).

The test system of the next assay is Nakaseomyces glabratus. The assay is described as follows: Antimicrobial activity against Candida glabrata 537 after 24 hrs by serial dilution method. To be noted: Nakaseomyces glabratus, 537, 24 h. The format is functional. In outline:
as §1
Turning to `C[C@@H](N1CCn2nnc(-c3cncnc3)c2C1)[C@](O)(Cn1cncn1)c1ccc(F)cc1F`, the MIC amounted to 8 µg/mL (≈ 17.6 µM).
`C[C@@H](N1CCn2nnc(-c3ccc(C#N)nc3)c2C1)[C@](O)(Cn1cncn1)c1ccc(F)cc1F` registered an MIC of 4 µg/mL (≈ 8.38 µM). Compared with the last compound, the MIC is about 2-fold lower.
Same read-out and setting: the result for `C[C@@H](N1CCn2cc(C(F)(F)F)nc2C1)[C@](O)(Cn1cncn1)c1ccc(F)cc1F` reads 0.25 µg/mL (≈ 0.565 µM).
On the same count and under the same terms, to `CCOC(=O)c1cn2c(n1)CN([C@H](C)[C@](O)(Cn1cncn1)c1ccc(F)cc1F)CC2` belongs 1 µg/mL (≈ 2.24 µM); to `C[C@@H](N1CCn2cc(C(C)(C)C)nc2C1)[C@](O)(Cn1cncn1)c1ccc(F)cc1F`, 0.25 µg/mL (≈ 0.581 µM); to `COc1ccc(-c2cn3c(n2)CN([C@H](C)[C@](O)(Cn2cncn2)c2ccc(F)cc2F)CC3)cc1`, 0.125 µg/mL (≈ 0.26 µM).
The compound `C[C@@H](N1CCn2cc(-c3ccc(F)cc3)nc2C1)[C@](O)(Cn1cncn1)c1ccc(F)cc1F` returned an MIC of 0.125 µg/mL (≈ 0.267 µM).
On the same count and under the same terms, the result for `C[C@@H](N1CCn2cc(-c3ccc(C(F)(F)F)cc3)nc2C1)[C@](O)(Cn1cncn1)c1ccc(F)cc1F` reads 0.25 µg/mL (≈ 0.482 µM).

A further assay deals with Aspergillus fumigatus. The assay is described as follows: Antimicrobial activity against Aspergillus fumigatus 7544 after 48 hrs by serial dilution method. Format: functional. The settings on record: Aspergillus fumigatus, 7544, 48 h. The essentials: as §1
`C[C@@H](N1CCn2nnc(-c3cncnc3)c2C1)[C@](O)(Cn1cncn1)c1ccc(F)cc1F`: the MIC was > 16 µg/mL.
Still for that read-out and setting: to `C[C@@H](N1CCn2nnc(-c3ccc(C#N)nc3)c2C1)[C@](O)(Cn1cncn1)c1ccc(F)cc1F` belongs > 16 µg/mL.
The same measure, in the same setting: to `C[C@@H](N1CCn2cc(C(F)(F)F)nc2C1)[C@](O)(Cn1cncn1)c1ccc(F)cc1F` belongs > 64 µg/mL; to `CCOC(=O)c1cn2c(n1)CN([C@H](C)[C@](O)(Cn1cncn1)c1ccc(F)cc1F)CC2`, > 64 µg/mL.
As for `C[C@@H](N1CCn2cc(C(C)(C)C)nc2C1)[C@](O)(Cn1cncn1)c1ccc(F)cc1F`, the MIC was > 64 µg/mL.
On the same count and under the same terms, the result for `COc1ccc(-c2cn3c(n2)CN([C@H](C)[C@](O)(Cn2cncn2)c2ccc(F)cc2F)CC3)cc1` reads 32 µg/mL (≈ 66.6 µM).
Same read-out and setting: to `C[C@@H](N1CCn2cc(-c3ccc(F)cc3)nc2C1)[C@](O)(Cn1cncn1)c1ccc(F)cc1F` belongs 32 µg/mL (≈ 68.3 µM).
Take `C[C@@H](N1CCn2cc(-c3ccc(C(F)(F)F)cc3)nc2C1)[C@](O)(Cn1cncn1)c1ccc(F)cc1F`: the MIC was found to be 32 µg/mL (≈ 61.7 µM).
